Data reported in paper PMC6282775 (Journal of Clinical Pharmacology, 2018).

Key:
[1] = Clinical hepatic impairment study: total plasma PK of alectinib and M4; format: in vivo, human; details: single 300-mg dose of alectinib
Unbound fraction = format: in vivo, human; details: for fraction unbound: human, plasma, oral, 300 mg, median value of individual mean fu%, plasma 6 and 12 hours postdose; for GMR of unbound AUC0‐∞ / GMR of unbound Cmax: single 300-mg dose of alectinib
Summary of the method: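 Single oral 300 mg dose given 30 min after the start of a standard ~514 kcal meal, after a ≥10 h fast. Plasma taken 6 and 12 h postdose was dialyzed in triplicate, and plasma and buffer were analysed by LC-MS/MS. Samples were spiked if levels were too low. fu% = unbound/total ×100, geometric mean of triplicates (outlier dropped if CV >45.0%). GMRs from ANOVA of log Cmax and AUC0‐∞, with matched controls as a random effect.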

[2] = Safety evaluations in the clinical study; format: in vivo, human
Summary of the method: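 Open-label, multicenter, parallel-group study in healthy subjects and subjects with moderate (Child-Pugh B) or severe (Child-Pugh C) hepatic impairment. Subjects fasted at least 10 h, then took one oral 300-mg capsule dose of test compound with water 30 min after starting a standard meal. No food for 4 h. Adverse events, vital signs, clinical laboratory tests and ECGs were recorded, with follow-up 7–10 days after dosing.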

CYP3A = details: cited from earlier work
plasma proteins = details: cited from earlier work
[3] = moderate hepatic impairment/matched healthy subjects
[4] = severe hepatic impairment/matched healthy subjects

CCc1cc2c(cc1N1CCC(N3CCOCC3)CC1)C(C)(C)c1[nH]c3cc(C#N)ccc3c1C2=O [Alectinib]
GMR of total AUC0‐∞ [1, 3]: 160% | GMR of total Cmax [1, 3]: 128% | GMR of total AUC0‐∞ [1, 4]: 220% | GMR of total Cmax [1, 4]: 100% | fraction unbound (Unbound fraction; healthy subjects matched for moderate): 0.00206 | fraction unbound (Unbound fraction; healthy subjects matched for severe): 0.0014 | fraction unbound (Unbound fraction; moderate hepatic impairment): 0.00229 | fraction unbound (Unbound fraction; severe hepatic impairment): 0.00179 | GMR of unbound AUC0‐∞ (Unbound fraction; [3]): 186% | GMR of unbound Cmax (Unbound fraction; [3]): 148% | GMR of unbound AUC0‐∞ (Unbound fraction; [4]): 285% | GMR of unbound Cmax (Unbound fraction; [4]): 130% | changes in vital signs, laboratory values, or electrocardiogram measurements ([2]; single oral 300 mg, during the study): No clinically significant changes | tolerability ([2]; single oral dose of 300 mg, healthy subjects and subjects with moderate or severe hepatic impairment): well tolerated | increase in exposure on coadministration of a potent CYP3A inhibitor (CYP3A): 75% | protein binding in vitro (plasma proteins): ≥ 99%
